From ChEMBL document CHEMBL3351384, “Synthesis of pyrazoline-thiazolidinone hybrids with trypanocidal activity” (Eur J Med Chem, 2014)
In brackets after ≈: the same amount, converted by molar mass.

What was measured:
[1] = test system: Trypanosoma brucei gambiense; assay: Anti-trypanosomal activity against Trypanosoma brucei gambiense Feo bloodstream forms assessed as inhibition of parasite growth rate at 1 ug/mL after 72 hrs by resazurin assay; type: functional; settings: read-out: GI
How it was run: (§1)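 Fixed-concentration screen of bloodstream-form Feo parasites, 10⁴ cells per well, cultured in HMI9 with 10% FCS at 37 °C, 5% CO2. Most compounds tested at 50, 10 and 1; some at 100, 20 and 2. Growth measured by resazurin fluorescence at 530 nm. Percent inhibition calculated against untreated wells.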

[2] = test system: Trypanosoma brucei gambiense; assay: Anti-trypanosomal activity against Trypanosoma brucei gambiense Feo bloodstream forms assessed as inhibition of parasite growth rate after 72 hrs by resazurin assay; type: functional, organism-based
How it was run: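 Bloodstream-form Feo parasites in HMI9 with 10% FCS, 37 °C, 5% CO2. Log-phase cells harvested at 3000 × g and used at once. 10⁴ cells per well, with or without inhibitor (stocks in DMSO). Resazurin added and fluorescence read at 530 nm. Inhibition taken against drug-free wells. IC50 from dose–response curves ranging down to 10 ng/ml. Mean ± SD of three independent experiments.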

[3] = test system: Trypanosoma brucei gambiense; assay: Anti-trypanosomal activity against Trypanosoma brucei gambiense Feo bloodstream forms assessed as inhibition of parasite growth rate at 50 ug/mL after 72 hrs by resazurin assay; type: functional; settings: read-out: GI; how it was run: as §1
[4] = test system: Trypanosoma brucei gambiense; assay: Anti-trypanosomal activity against Trypanosoma brucei gambiense Feo bloodstream forms assessed as inhibition of parasite growth rate at 10 ug/mL after 72 hrs by resazurin assay; type: functional; settings: read-out: GI; how it was run: as §1
Trypanosoma cruzi = assay: Anti-trypanosomal activity against Trypanosoma cruzi Y; type: functional, organism-based
[5] = test system: Trypanosoma brucei rhodesiense; assay: Anti-trypanosomal activity against Trypanosoma brucei rhodesiense; type: functional, organism-based
[6] = test system: Trypanosoma brucei brucei; assay: Anti-trypanosomal activity against Trypanosoma brucei brucei; type: functional, organism-based
[7] = test system: Trypanosoma brucei gambiense; assay: Anti-trypanosomal activity against Trypanosoma brucei gambiense Feo bloodstream forms assessed as inhibition of parasite growth rate at 20 ug/mL after 72 hrs by resazurin assay; type: functional; settings: read-out: GI; how it was run: as §1
[8] = test system: Trypanosoma brucei gambiense; assay: Anti-trypanosomal activity against Trypanosoma brucei gambiense Feo bloodstream forms assessed as inhibition of parasite growth rate at 100 ug/mL after 72 hrs by resazurin assay; type: functional; settings: read-out: GI; how it was run: as §1
[9] = test system: Trypanosoma brucei gambiense; assay: Anti-trypanosomal activity against Trypanosoma brucei gambiense Feo bloodstream forms assessed as inhibition of parasite growth rate at 2 ug/mL after 72 hrs by resazurin assay; type: functional; settings: read-out: GI; how it was run: as §1
[10] = Cytotoxicity against rat L6 cells after 5 days by resazurin assay; type: cell-based
How it was run: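 Rat myoblast L-6 cells in RPMI with 25 mM HEPES pH 7.3 and 10% fetal calf serum, 37 °C, 5% CO2. Compounds from DMSO stocks, final DMSO below 1%. Controls received DMSO only. Viability by resazurin conversion, fluorescence at 530 nm excitation and 590 nm emission after a further 4 h. CC50 is the mean ± SD of three independent experiments.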

[11] = test system: Trypanosoma brucei gambiense; assay: Potency index, ratio of IC50 for nifurtimox to IC50 for test compound against Trypanosoma brucei gambiense Feo bloodstream forms assessed as inhibition of parasite growth rate after 72 hrs by resazurin assay; type: functional
[12] = Selectivity index, ratio of CC50 for rat L6 cells to IC50 for Trypanosoma brucei gambiense Feo; type: functional
How it was run: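 Computed as CC50 (L-6 cells, resazurin) divided by IC50 (T. b. gambiense Feo bloodstream forms, resazurin). Both values are means of three independent experiments.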

Row | Compound | IC50 [2] [µM] | inhibition of growth at 1 µg/mL [1] [%] | inhibition of growth at 50 µg/mL [3] [%] | inhibition of growth at 10 µg/mL [4] [%] | also measured
1 | CCC1SC(N/N=C/CSc2ccccc2)=NC1=O (configuration not stated) | – | – | – | – | IC50 (Trypanosoma cruzi): 300 nM
2 | CC1=NN(C2=NC(=O)CS2)C(c2ccccc2)C1 (configuration not stated) | – | – | – | – | IC50 [5]: 12 µg/mL (≈ 46.3 µM)
3 | COc1ccc(C2CC(c3ccccc3)=NN2C2=NC(=O)S/C2=C\c2ccc([N+](=O)[O-])cc2)cc1 (configuration not stated) | – | – | – | – | IC50 [6]: 3.01 µg/mL (≈ 6.21 µM)
4 | CN1C(=O)/C(=C/N2N=C(c3ccccc3)CC2c2ccc(Cl)cc2)SC1=S (configuration not stated) | – | – | – | – | inhibition of growth at 20 µg/mL [7]: 42%; inhibition of growth at 100 µg/mL [8]: 56%; inhibition of growth at 2 µg/mL [9]: 8.2%
5 | CN1C(=O)/C(=C/N2N=C(c3ccc4ccccc4c3)CC2c2ccc(Cl)cc2)SC1=S (configuration not stated) | > 1 | 97.1 | 97 | 97.2 | CC50 at 120 h [10]: 154 µM
6 | COc1ccc(C2CC(c3ccccc3)=NN2/C=C2\SC(=S)N(Cc3ccco3)C2=O)cc1 (configuration not stated) | – | 37.9 | 46.6 | 67.3 | –
7 | COc1ccc(C2=NN(/C=C3\SC(=S)N(Cc4ccco4)C3=O)C(c3ccc(OC)cc3)C2)cc1 (configuration not stated) | > 98.9 | 38.7 | 12.8 | 48.2 | –
8 | COc1ccc(C2CC(c3ccc4ccccc4c3)=NN2/C=C2\SC(=S)N(Cc3ccco3)C2=O)cc1 (configuration not stated) | – | 19.4 | 54.6 | 32.1 | –
9 | O=C1/C(=C/N2N=C(c3ccc4ccccc4c3)CC2c2ccc(Cl)cc2)SC(=S)N1Cc1ccco1 (configuration not stated) | – | 29 | 59.6 | 45.3 | –
10 | COc1ccc(C2=NN(/C=C3\SC(=S)N(c4ccc(C)cc4)C3=O)C(c3ccc(OC)cc3)C2)cc1 (configuration not stated) | – | 44.5 | 23.1 | 55.5 | –
11 | Cc1ccc(N2C(=O)/C(=C/N3N=C(c4ccccc4)CC3c3ccc(N(C)C)cc3)SC2=S)cc1 (configuration not stated) | > 20.1 | 39.8 | 5.8 | 51.9 | –
12 | Cc1ccc(N2C(=O)/C(=C/N3N=C(c4ccc5ccccc5c4)CC3c3ccc(Cl)cc3)SC2=S)cc1 (configuration not stated) | 21.7 | 27.6 | 41.7 | 59.4 | –
13 | CC(=O)Oc1cccc(N2C(=O)/C(=C/N3N=C(c4ccc5ccccc5c4)CC3c3ccc(Cl)cc3)SC2=S)c1 (configuration not stated) | 16.5 | 66.7 | 90.6 | 89.9 | –
14 | COc1ccc(C2CC(c3ccc4ccccc4c3)=NN2/C=C2\SC(=O)NC2=S)cc1 (configuration not stated) | 18.6 | 19.7 | 87.2 | 74.7 | –

The next lines start with results.

Row | IC50 [2] [µM] | Compound | inhibition of growth at 1 µg/mL [1] [%] | inhibition of growth at 50 µg/mL [3] [%] | inhibition of growth at 10 µg/mL [4] [%] | also measured
15 | 3.5 | O=C1NC(=S)/C(=C/N2N=C(c3ccccc3)CC2c2ccccc2O)S1 (configuration not stated) | 61 | 85.8 | 93.3 | –
16 | 14.7 | COc1ccc(C2CC(c3ccccc3)=NN2/C=C2\SC(=S)NC2=O)cc1 (configuration not stated) | 21.9 | 91.5 | 92.3 | –
17 | 10.5 | CN(C)c1ccc(C2CC(c3ccccc3)=NN2/C=C2\SC(=S)NC2=O)cc1 (configuration not stated) | 30.2 | 74 | 76.2 | –
18 | 13.2 | O=C1NC(=S)S/C1=C\N1N=C(c2ccc3ccccc3c2)CC1c1ccc(F)cc1 (configuration not stated) | 19.9 | 85.4 | 85 | –
19 | 0.6 | COc1ccc(C2CC(c3ccc4ccccc4c3)=NN2/C=C2\SC(=S)N(C)C2=O)cc1 (configuration not stated) | 97.2 | 97.1 | 97.2 | Ratio IC50 [11]: 6; Ratio CC50/IC50 [12]: 292; CC50 at 120 h [10]: 175 µM
20 | 1.5 | COc1ccc(C2CC(c3ccccc3)=NN2/C=C2\SC(=S)N(c3ccc(C)cc3)C2=O)cc1 (configuration not stated) | 52.5 | 17.8 | 69.2 | –
21 | 2.5 | COc1ccc(C2=NN(/C=C3\SC(=S)N(c4ccc(C)cc4)C3=O)C(c3ccc(Cl)cc3)C2)cc1 (configuration not stated) | 62.8 | 40.2 | 70.4 | –
22 | 1.1 | CC(=O)Oc1cccc(N2C(=O)/C(=C/N3N=C(c4ccccc4)CC3c3ccccc3O)SC2=S)c1 (configuration not stated) | 83.1 | 90.9 | 93.8 | Ratio CC50/IC50 [12]: 12.4; CC50 at 120 h [10]: 13.6 µM
23 | 0.7 | COc1ccc(C2=NN(/C=C3\SC(=S)N(c4cccc(OC(C)=O)c4)C3=O)C(c3ccccc3O)C2)cc1 (configuration not stated) | 90.1 | 89.5 | 91.7 | Ratio IC50 [11]: 6; Ratio CC50/IC50 [12]: 57.1; CC50 at 120 h [10]: 40 µM
24 | 10.8 | COc1ccc(C2CC(c3ccccc3)=NN2/C=C2\SC(=S)N(c3cccc(OC(C)=O)c3)C2=O)cc1 (configuration not stated) | 79.3 | 97.2 | 97.5 | –
25 | 1.2 | COc1ccc(C2CC(c3ccc4ccccc4c3)=NN2/C=C2\SC(=S)N(c3cccc(OC(C)=O)c3)C2=O)cc1 (configuration not stated) | 87.6 | 94.7 | 95.8 | Ratio CC50/IC50 [12]: >143.8; CC50 at 120 h [10]: > 172 µM
26 | 1.2 | CC(=O)Oc1cccc(N2C(=O)/C(=C/N3N=C(c4ccccc4)CC3c3ccc(N(C)C)cc3)SC2=S)c1 (configuration not stated) | 53.1 | 81.6 | 84.9 | Ratio CC50/IC50 [12]: >153.6; CC50 at 120 h [10]: > 184 µM
27 | 1.9 | CC(=O)Oc1cccc(N2C(=O)/C(=C/N3N=C(c4ccccc4)CC3c3ccc(Cl)cc3)SC2=S)c1 (configuration not stated) | 42.1 | 90.3 | 91.4 | –
28 | 4.6 | COc1ccc(C2CC(c3ccccc3)=NN2C(=O)CN/C=C2\SC(=S)N(C)C2=O)cc1 (configuration not stated) | 62.3 | 96.1 | 96.5 | –
29 | 2.1 | CN1C(=O)/C(=C/NCC(=O)N2N=C(c3ccc4ccccc4c3)CC2c2ccc(Cl)cc2)SC1=S (configuration not stated) | 52 | 93.5 | 86.9 | –
30 | 1.5 | CN1C(=O)/C(=C/NCC(=O)N2N=C(c3ccc4ccccc4c3)CC2c2ccc(F)cc2)SC1=S (configuration not stated) | 46.6 | 95.6 | 94.8 | –
31 | 4.4 | CC1CS(=O)(=O)CCN1/N=C/c1ccc([N+](=O)[O-])o1 (configuration not stated) [NIFURTIMOX] | – | – | – | Ratio CC50/IC50 [12]: 17.8; CC50 at 120 h [10]: 78.2 µM
